Assay results gathered from unrelated publications.
Each line is one published result; the experiments were not run side by side.
Method: competition with immobilised ligand
JAK3 JH1: Tyrosine-protein kinase JAK3, JH1 (JAK3, Homo sapiens, UniProt P52333)
JAK3: Tyrosine-protein kinase JAK3 (JAK3, Homo sapiens, UniProt P52333)

For `COc1ccnn2ncc(-c3ccnc(N(C)C)n3)c12`, the remaining binding was 94% (JAK3 JH1; cell-free assay; 1 µM).
`c1cncc(-c2cccc(Nc3nccc(NC4CCCCC4)n3)c2)c1` has a remaining binding of 6.4% (JAK3 JH1; binding; 10 µM).
With `O=C(NCc1ncc(C(F)(F)F)cc1Cl)c1ccc2c(c1)C1(CCS(=O)(=O)CC1)[C@H](C1CC1)N2S(=O)(=O)c1ccc(F)cc1` the remaining binding was 79% (JAK3 JH1; cell-free assay; 1 µM).
With `CN(C)c1nccc(-c2cnn3ncccc23)n1` the remaining binding was 0% (JAK3 JH1; cell-free assay; 1 µM).
`O=C(c1ccc(Nc2nccc(-c3cc4ccccc4s3)n2)cc1)N1CCC(N2CCCC2)CC1` has a remaining binding of 0.4% (JAK3 JH1; binding; 1 µM).
For `O=C(Nc1cccnn1)N1CCC(=Cc2cccc(Oc3ccc(C(F)(F)F)cn3)c2)CC1`, the remaining binding was 100% (JAK3 JH1; cell-free assay; 1 µM).
For `C[C@@H](c1ccc(-n2cnc3c(N)ncnc32)cc1)N1CCc2nn(C)c(Cc3ccccc3)c2C1=O`, the remaining binding was 96% (JAK3 JH1; binding; 0.1 µM).
For `CC(C)(C)c1ccc(-c2nc(CBr)nn2-c2cccc(O)c2)cc1`, the remaining binding was 65% (JAK3; cell-free assay; 10 µM).
For `O=C(c1ccc(Nc2ncc(Cl)c(-c3ccc(Cl)s3)n2)cc1)N1CCC(N2CCCC2)CC1`, the remaining binding was 0.3% (JAK3 JH1; binding; 1 µM).
With `C[C@@H]1CN(c2ccc3ncc(-c4ccc5[nH]nc(C6CC6)c5c4)n3n2)C[C@H](C)O1` the remaining binding was 11% (JAK3; binding; 0.5 µM).
With `F[C@@H]1CCN(c2nccc(-c3cnn4ncccc34)n2)C1` the remaining binding was 100% (JAK3 JH1; cell-free assay; 1 µM).
`CNC(=O)[C@@H]1CC[C@@H](n2c(-c3ccc4cnccc4c3)nc3ccc(C(=O)NCc4cccc(C(N)=O)c4)cc32)C1` has a remaining binding of 100% (JAK3 JH1; binding; 1 µM).
The remaining binding of `N#CC1(c2ccccn2)CCN(Cc2cc(C(=O)N3CCCC3)c(=O)n3ccccc23)CC1` is reported as 100% (JAK3 JH1; cell-free assay; 1 µM).
`O=C(c1ccc(Nc2ncc(Cl)c(-c3cc4ccccc4s3)n2)cc1)N1CCC(N2CCCC2)CC1` has a remaining binding of 0% (JAK3 JH1; binding; 1 µM).
For `Cc1noc([C@H]2C[C@@H](c3ccc(C(F)(F)F)cc3)CN(C(=O)N3CCS(=O)(=O)C3)C2)n1`, the remaining binding was 100% (JAK3 JH1; cell-free assay; 1 µM).
With `O=C(NCC1CCOCC1)c1n[nH]cc1NC(=O)c1c(F)cccc1F` the remaining binding was 91% (JAK3 JH1; binding; 1 µM).
The remaining binding of `NS(=O)(=O)c1cc(NC(=O)C2(c3ccccc3Cl)CC2)ccc1Oc1cccc(Cl)c1` is reported as 64% (JAK3 JH1; cell-free assay; 1 µM).
For `N#Cc1ccccc1CSc1nnc2c(n1)[nH]c1ccccc12`, the remaining binding was 93% (JAK3 JH1; binding; 10 µM).
For `COc1ccc2cc(OCC3(C(=O)O)CN(C(=O)c4ccc(F)cc4)C3)ccc2c1`, the remaining binding was 100% (JAK3 JH1; cell-free assay; 1 µM).
`N[C@@H]1CCN(c2nccc(-c3cnn4ncccc34)n2)C1` gave a remaining binding of 100% (JAK3 JH1; cell-free assay; 1 µM).
`C[C@@]1(Cc2ccc(C#N)cc2)C(=O)N(c2cc(Cl)cc(Cl)c2)c2ncc(C(=O)NC3(c4nc(C5CCC5)no4)CC3)n21` gave a remaining binding of 100% (JAK3 JH1; cell-free assay; 1 µM).
With `COc1cnc(Nc2cccc(S(N)(=O)=O)c2)nc1N1CCN(c2ccccc2)CC1` the remaining binding was 42% (JAK3 JH1; binding; 1 µM).
